From article PMC3205354 (Chemistry & biology, 2011)

Key:
[1] = tested on: GST-fusion FAPP1 PH domain; experiment: Liposome binding assay; parameters: species or system human; conditions: SUVs of POPC, POPE, POPS and PI (50:20:15:15); 20 mM MOPS, 100 mM KCl, pH 7.0
Outline: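 GST-tagged FAPP1 PH expressed in E. coli BL21(DE3) and purified on glutathione Sepharose. Lipids dried from CHCl3:MeOH:H2O (65:25:4) were resuspended in MOPS/KCl buffer and extruded 19 times through a 1 µm membrane. Liposomes were pelleted at 25,000 × g for 20 min, resuspended, and incubated with protein (stock 1.7 µg/µl) for 1 hr at room temperature. They were re-pelleted, and pellet and supernatant were analysed by SDS-PAGE.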

FAPP1 PH domain [2] = biological target: T1, FAPP1 PH domain (Homo sapiens, UniProt Q9HB20); conditions: 5 mol% in monolayer; ref He, et al., 2011; cited from earlier work
T1 sequence (Q9HB20 1-99): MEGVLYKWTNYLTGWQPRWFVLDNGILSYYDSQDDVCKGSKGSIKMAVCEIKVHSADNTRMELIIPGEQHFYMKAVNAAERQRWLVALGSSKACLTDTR

FAPP1 PH domain [3] = biological target: T1, FAPP1 PH domain; experiment: SPR equilibrium binding to lipid vesicles; conditions: read-out: Kd (SPR); POPC/POPE/PI (75:20:5) liposomes; 10 mM HEPES (pH 7.4), 160 mM KCl, 25°C
FAPP1 PH domain [4] = biological target: T1, FAPP1 PH domain; experiment: NMR 1H,15N HSQC titration; format: binding; conditions: read-out: Kd (NMR); 25 mM Bis-Tris, 150 mM NaCl, pH 6.5, 25°C
Outline: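 Human FAPP1 PH (aa 1–99), ¹⁵N-labeled, expressed in E. coli Rosetta (DE3) pLysS in ¹⁵NH₄Cl minimal medium (0.1 mM IPTG, room temperature, 6 hr). It was purified on Talon resin, His tag removed with thrombin, then size exclusion. HSQC spectra of 0.1–0.2 mM protein were recorded at 600 MHz with stepwise ligand addition. Normalized ¹H/¹⁵N shift changes were fitted against ligand and protein concentrations to give Kd.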

Row | Structure (SMILES) | partitioning of GST-FAPP1 PH between supernatant and pelleted SUVs [1] | surface pressure (πc) (FAPP1 PH domain [2]) | Kd (FAPP1 PH domain [3]) | Kd (FAPP1 PH domain [4])
1 | CCCCCCCCCCCCCCCC(=O)OC[C@H](COP(=O)(O)O[C@H]1[C@H](O)[C@@H](O)[C@H](OP(=O)(O)O)[C@@H](O)[C@H]1O)OC(=O)CCCCCCCCCCCCCCC [C16-PtdIns(4)P] | half of the protein associated with SUVs | 33 mN/m | 0.00046 mM | –
2 | O=P(O)(O)OC1[C@@H](O)[C@@H](O)C(OP(=O)(O)O)[C@H](O)[C@H]1O (stereo partly shown) [Ins(1,4)P2, inositol 1,4-bisphosphate] | – | – | – | 20 mM
